pIC50: −log10 of the molar value. Activity calls are given as the source filed them. The calls are words filed in the database; no cut-off is given here.
Legend:
[1] = Cytotoxicity against human HCT116 cells assessed as growth inhibition after 72 hrs by sulforhodamine B assay; assay type: functional, cell-based, HCT-116; conditions: for pIC50: Homo sapiens, HCT-116, 72 h, read-out: IC50; for IC50: hct-116
Procedure, shortened: (§1)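 Cells were grown at 37°C, 5% CO2 in DMEM with 10% FBS. They were seeded at 1000–3000 cells/well, grown 24 h, then exposed to compound at 2.5–40 µM for 72 h. Cells were fixed in 10% TCA for 1 h at 4°C, stained with 0.4% SRB in 1% acetic acid for 10 min, and the dye solubilized in 10 mM Tris. Absorbance was read at 515 nm; runs were in triplicate; IC50 was calculated, with fits of R2 0.8–1 accepted.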

MCF7 = assay: Cytotoxicity against human MCF7 cells assessed as growth inhibition after 72 hrs by sulforhodamine B assay; assay type: functional, cell-based; conditions: for pIC50: Homo sapiens, MCF7, 72 h, read-out: IC50; for IC50: mcf7; procedure, shortened: as §1
[2] = Cytotoxicity against human HuH7 cells assessed as growth inhibition after 72 hrs by sulforhodamine B assay; assay type: functional, cell-based, Huh-7; conditions: for pIC50: Homo sapiens, Huh-7, 72 h, read-out: IC50; for IC50: huh-7; procedure, shortened: as §1
[3] = Cytotoxicity against human SNU475 cells assessed as growth inhibition after 72 hrs by sulforhodamine B assay; assay type: functional, cell-based, SNU-475; conditions: for pIC50: Homo sapiens, SNU-475, 72 h, read-out: IC50; for IC50: snu-475; procedure, shortened: as §1
[4] = Cytotoxicity against human Hep3B cells assessed as growth inhibition after 72 hrs by sulforhodamine B assay; assay type: functional, cell-based, Hep 3B2; conditions: for pIC50: Homo sapiens, Hep3B, 72 h, read-out: IC50; for IC50: hep 3b2; procedure, shortened: as §1
HepG2 = assay: Cytotoxicity against human HepG2 cells assessed as growth inhibition after 72 hrs by sulforhodamine B assay; assay type: functional, cell-based; conditions: for pIC50: Homo sapiens, HepG2, 72 h, read-out: IC50; for IC50: hepg2; procedure, shortened: as §1
[5] = Cytotoxicity against human Mahlavu cells assessed as growth inhibition after 72 hrs by sulforhodamine B assay; assay type: functional, cell-based; conditions: for pIC50: Homo sapiens, Mahlavu, 72 h, read-out: IC50; for IC50: mahlavu; procedure, shortened: as §1
[6] = Cytotoxicity against human FOCUS cells assessed as growth inhibition after 72 hrs by sulforhodamine B assay; assay type: functional, cell-based; conditions: for pIC50: Homo sapiens, FOCUS, 72 h, read-out: IC50; for IC50: focus; procedure, shortened: as §1
Huh-7 [7] = assay: Induction of apoptosis in human HuH7 cells assessed as horseshoe nuclear structure at 10 uM after 48 hrs by Hoechst 33258 staining-based immunofluorescence microscopy; assay type: functional, cell-based
Procedure, shortened: (§2)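 Cells on coverslips were incubated overnight, then treated with 10 µM compound or DMSO for 48 h. They were washed in ice-cold PBS, fixed in cold methanol for 10 min, and stained with 1 µg/mL Hoechst 33258 for 5 min in the dark. Nuclei were examined by fluorescence microscopy with a 40x objective.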

Huh-7 [8] = assay: Cytotoxicity against human HuH7 cells assessed as cell impedance at IC25 to IC100 measured every 30 mins for 72 hrs by RT-CES assay; assay type: functional, cell-based; conditions: TDE = time-dependent effect
Procedure, shortened: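 Huh7 cells were seeded at 1000–5000 cells/well on electrode plates. […] Impedance was read as cell index every 10 min for the first 24 h, then every 30 min, over 72 h. Data were normalized to DMSO; inhibition (%) = [1 − (CI treated/CI DMSO)] × 100. Each experiment was run at least three times.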

Huh-7 [9] = assay: Induction of apoptosis in human HuH7 cells assessed as nuclear condensation at 10 uM after 48 hrs by Hoechst 33258 staining-based immunofluorescence microscopy; assay type: functional, cell-based; procedure, shortened: as §2
Huh-7 [10] = assay: Induction of cell cycle arrest in human HuH7 cells assessed as accumulation at subG1 phase at 10 uM after 24 to 48 hrs by propidium iodide staining based FACS analysis; assay type: functional
Procedure, shortened: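 Huh7 cells were seeded at 300,000 per 100-mm dish. After 24 h they were treated with 10 µM compound or DMSO for 24 h and 48 h. Cells were trypsinized, fixed in ice-cold 70% ethanol and stored at −20 °C. They were then stained with propidium iodide and cell-cycle distribution, including SubG1, was read by flow cytometry.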

Compound `COc1ccc2cc(C(C)c3nnc4n3N=C(c3ccc(Cl)cc3)CS4)ccc2c1` (centres undefined) has a pIC50 [1] of 5.06, a pIC50 (MCF7) of 5.00 and a pIC50 [2] of 5.25.
With `CC(c1ccc(-c2ccccc2)c(F)c1)c1nnc2n1N=C(c1ccc([N+](=O)[O-])cc1)CS2` (centres undefined) the pIC50 [1] was 5.15, the pIC50 [3] was 5.15 and the pIC50 [4] was 5.54. The pIC50 (HepG2) was 5.37, the pIC50 [5] was 5.03 and the pIC50 [6] was 5.46. For the same compound, the Activity (Huh-7 [7]) was “inactive”, the Activity (Huh-7 [8]) was “tde” and the pIC50 (MCF7) was 5.11. The Activity (Huh-7 [9]) was “inactive” and the pIC50 [2] was 5.37.
`CC(C)Cc1ccc(C(C)c2nnc3n2N=C(c2ccc(C(F)(F)F)cc2)CS3)cc1` (centres undefined) gave a pIC50 [1] of 5.19, a pIC50 (MCF7) of 5.38 and a pIC50 [2] of 5.08.
Compound `CC(C)Cc1ccc(C(C)c2nnc3n2N=C(c2ccc(Cl)cc2Cl)CS3)cc1` (centres undefined) has a pIC50 [1] of 4.95, a pIC50 (MCF7) of 4.93 and a pIC50 [2] of 5.12.
With `COc1ccc2cc([C@H](C)C(=O)O)ccc2c1` [NAPROXEN] the IC50 [1] was “Not Active”, the IC50 [3] was “Not Active” and the IC50 [4] was “Not Active”. For the same compound, the IC50 (HepG2) was “Not Active”, the IC50 [5] was “Not Active” and the IC50 [6] was “Not Active”. The IC50 (MCF7) was “Not Active” and the IC50 [2] was “Not Active”.
Work on `COc1ccc2cc(C(C)c3nnc4n3N=C(c3ccccc3)CS4)ccc2c1` (centres undefined) yielded a pIC50 [1] of 5.05, a pIC50 (MCF7) of 4.93 and a pIC50 [2] of 5.24.
`CC(C)Cc1ccc(C(C)c2nnc3n2N=C(c2ccc(Cl)cc2)CS3)cc1` (centres undefined) gave a pIC50 [1] of 5.17, a pIC50 (MCF7) of 5.06 and a pIC50 [2] of 5.24.
Compound `COc1ccc2cc(C(C)c3nnc4n3N=C(c3ccc(OC(F)(F)F)cc3)CS4)ccc2c1` (centres undefined) has a pIC50 [1] of 4.93, a pIC50 (MCF7) of 5.06 and a pIC50 [2] of 4.80.
Compound `CC(c1ccc(-c2ccccc2)c(F)c1)c1nnc2n1N=C(c1ccc(OC(F)(F)F)cc1)CS2` (centres undefined) has a pIC50 [1] of 5.27, a pIC50 (MCF7) of 5.32 and a pIC50 [2] of 5.08.
`COc1ccc2cc(C(C)c3nnc4n3N=C(c3ccc(Br)cc3)CS4)ccc2c1` (centres undefined) gave a pIC50 [1] of 4.93, a pIC50 (MCF7) of 4.94 and a pIC50 [2] of 5.03.
Compound `CC(c1ccc(-c2ccccc2)c(F)c1)c1nnc2n1N=C(c1ccc(Cl)cc1)CS2` (centres undefined) has a pIC50 [1] of 5.11, a pIC50 [3] of 5.42 and a pIC50 [4] of 5.42. For the same compound, the pIC50 (HepG2) was 5.17, the pIC50 [5] was 5.21 and the pIC50 [6] was 5.30. The Activity (Huh-7 [7]) was “Active”, the Activity (Huh-7 [8]) was “tde” and the pIC50 (MCF7) was 5.06. For the same compound, the Activity (Huh-7 [10]) was “Active”, the Activity (Huh-7 [9]) was “Active” and the pIC50 [2] was 5.41.
With `CC(C)Cc1ccc(C(C)c2nnc3n2N=C(c2ccc([N+](=O)[O-])cc2)CS3)cc1` (centres undefined) the IC50 [1] was “Not Active”, the IC50 (MCF7) was “Not Active” and the IC50 [2] was “Not Active”.
With `CC(C)Cc1ccc(C(C)C(=O)O)cc1` (centres undefined) [IBUPROFEN] the IC50 [1] was “Not Active”, the IC50 [3] was “Not Active” and the IC50 [4] was “Not Active”. For the same compound, the IC50 (HepG2) was “Not Active”, the IC50 [5] was “Not Active” and the IC50 [6] was “Not Active”. The IC50 (MCF7) was “Not Active” and the pIC50 [2] was 4.43.
Compound `CC(C)Cc1ccc(C(C)c2nnc3n2N=C(c2ccc(F)cc2)CS3)cc1` (centres undefined) has a pIC50 [1] of 4.91, a pIC50 (MCF7) of 5.05 and a pIC50 [2] of 5.11.
`CC(c1ccc(-c2ccccc2)c(F)c1)c1nnc2n1N=C(c1ccc(Br)cc1)CS2` (centres undefined) showed a pIC50 [1] of 5.15, a pIC50 [3] of 5.15 and a pIC50 [4] of 5.82. For the same compound, the pIC50 (HepG2) was 5.43, the pIC50 [5] was 5.21 and the pIC50 [6] was 5.07. The Activity (Huh-7 [7]) was “inactive”, the Activity (Huh-7 [8]) was “tde” and the pIC50 (MCF7) was 5.13. For the same compound, the Activity (Huh-7 [9]) was “inactive” and the pIC50 [2] was 5.30.
Work on `CC(c1ccc(-c2ccccc2)c(F)c1)c1nnc2n1N=C(c1ccc(F)cc1)CS2` (centres undefined) yielded a pIC50 [1] of 4.98, a pIC50 [3] of 5.18 and a pIC50 [4] of 5.59. The pIC50 (HepG2) was 5.29, the pIC50 [5] was 5.13 and the pIC50 [6] was 5.46. The Activity (Huh-7 [7]) was “Active”, the Activity (Huh-7 [8]) was “tde” and the pIC50 (MCF7) was 5.09. The Activity (Huh-7 [9]) was “Active” and the pIC50 [2] was 5.31.
With `CC(c1ccc(-c2ccccc2)c(F)c1)c1nnc2n1N=C(c1ccccc1)CS2` (centres undefined) the pIC50 [1] was 5.01, the pIC50 (MCF7) was 5.13 and the pIC50 [2] was 5.17.

From ChEMBL document CHEMBL3751842, “Novel triazolothiadiazines act as potent anticancer agents in liver cancer cells through Akt and ASK-1 proteins” (Bioorg Med Chem, 2016)
